In ChEMBL document CHEMBL4014281, “Design, synthesis and biological evaluation of gentiopicroside derivatives as potential antiviral inhibitors” (Eur J Med Chem, 2017):

Each compound was assayed on Hepatitis C virus (assay: Antiviral activity against HCV pseudoparticle harboring HCV envelope protein E1 and E2 assessed as inhibition of pseudoparticle entry into human Huh7 cells at 5 uM measured after 3 days by Bright-Glo luciferase reporter gene assay relative to control). Conditions: Huh-7, 72 h.
Format: functional, Hepacivirus hominis
How it was run: (§1)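 HCV pseudoparticle entry screen with each compound at 1 µM and 5 µM in 1% DMSO. DMSO-only wells set maximum entry (negative control); echinocystic acid served as the entry-blocking positive control.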
`C=C[C@@H]1C2=CCOC(=O)C2=CO[C@H]1O[C@@H]1O[C@H](CNC(C)=O)[C@@H](O)[C@H](O)[C@H]1O` gave an inhibition at 5 µM of 11.2%.
With `C=C[C@@H]1C2=CCOC(=O)C2=CO[C@H]1O[C@@H]1O[C@H](CO)[C@H](S)[C@H](O)[C@H]1OC(=O)c1ccccc1` the inhibition at 5 µM was 4.5%.
For `C=C[C@@H]1C2=CCOC(=O)C2=CO[C@H]1O[C@@H]1O[C@H](COC(=O)c2ccccc2)[C@H](N=[N+]=[N-])[C@H](OC(=O)c2ccccc2)[C@H]1OC(=O)c1ccccc1`, the inhibition at 5 µM was 17.9%.
In the case of `C=C[C@@H]1C2=CCOC(=O)C2=CO[C@H]1O[C@@H]1O[C@H](CF)[C@@H](OC(C)=O)[C@H](OC(C)=O)[C@H]1OC(C)=O`, the inhibition at 5 µM is reported as 7.8%.
Compound `C=C[C@@H]1C2=CCOC(=O)C2=CO[C@H]1O[C@@H]1O[C@H](COC(=O)c2ccccc2)[C@H](F)[C@H](OC(=O)c2ccccc2)[C@H]1OC(=O)c1ccccc1` has an inhibition at 5 µM of 0.2%.
Work on `C=C[C@@H]1C2=CCOC(=O)C2=CO[C@H]1O[C@@H]1O[C@H](CO)[C@@H](S)[C@H](O)[C@H]1O` yielded an inhibition at 5 µM of 18.6%.
`C=C[C@@H]1C2=CCOC(=O)C2=CO[C@H]1O[C@@H]1O[C@H](CNC(C)=O)[C@@H](OC(C)=O)[C@H](OC(C)=O)[C@H]1OC(C)=O` was tested, and the inhibition at 5 µM was 8.8%.
For `C=C[C@@H]1C2=CCOC(=O)C2=CO[C@H]1O[C@@H]1O[C@H](CO)[C@@H](O)[C@H](O)[C@H]1O` [GENTIOPICROSIDE], the inhibition at 5 µM was 2.1%.
Work on `C=C[C@@H]1C2=CCOC(=O)C2=CO[C@H]1O[C@@H]1O[C@H](COC(=O)c2ccccc2)[C@@H](O)[C@H](OC(=O)c2ccccc2)[C@H]1OC(=O)c1ccccc1` yielded an inhibition at 5 µM of 8.1%.
`C=C[C@@H]1C2=CCOC(=O)C2=CO[C@H]1O[C@@H]1O[C@H](CO)[C@@H](F)[C@H](O)[C@H]1O` showed an inhibition at 5 µM of 45.9%.
Compound `C=C[C@@H]1C2=CCOC(=O)C2=CO[C@H]1O[C@@H]1O[C@H](COC(=O)c2ccccc2)[C@@H](N=[N+]=[N-])[C@H](OC(=O)c2ccccc2)[C@H]1OC(=O)c1ccccc1` has an inhibition at 5 µM of 4.7%.
`C=C[C@@H]1C2=CCOC(=O)C2=CO[C@H]1O[C@@H]1O[C@H](CF)[C@@H](O)[C@H](O)[C@H]1O` showed an inhibition at 5 µM of 1%.
`C=C[C@@H]1C2=CCOC(=O)C2=CO[C@H]1O[C@@H]1O[C@H](COC(=O)c2ccccc2)[C@@H](SC(C)=O)[C@H](OC(=O)c2ccccc2)[C@H]1OC(=O)c1ccccc1` gave an inhibition at 5 µM of 45.1%.
For `CC1(C)CC[C@]2(C(=O)O)[C@H](O)C[C@]3(C)C(=CC[C@@H]4[C@@]5(C)CC[C@H](O)C(C)(C)[C@@H]5CC[C@]43C)[C@@H]2C1`, the inhibition at 5 µM was 69.6%.

These compounds were tested on Hepatitis C virus (assay: Antiviral activity against HCV pseudoparticle harboring HCV envelope protein E1 and E2 assessed as inhibition of pseudoparticle entry into human Huh7 cells at 1 uM measured after 3 days by Bright-Glo luciferase reporter gene assay relative to control). Conditions: Huh-7, 72 h.
Format: functional, Hepacivirus hominis
How it was run: as §1
In the case of `C=C[C@@H]1C2=CCOC(=O)C2=CO[C@H]1O[C@@H]1O[C@H](CNC(C)=O)[C@@H](O)[C@H](O)[C@H]1O`, the inhibition at 1 µM is reported as 0.2%.
`C=C[C@@H]1C2=CCOC(=O)C2=CO[C@H]1O[C@@H]1O[C@H](CO)[C@H](S)[C@H](O)[C@H]1OC(=O)c1ccccc1` was tested, and the inhibition at 1 µM was 0.3%.
With `C=C[C@@H]1C2=CCOC(=O)C2=CO[C@H]1O[C@@H]1O[C@H](COC(=O)c2ccccc2)[C@H](N=[N+]=[N-])[C@H](OC(=O)c2ccccc2)[C@H]1OC(=O)c1ccccc1` the inhibition at 1 µM was 0.2%.
Work on `C=C[C@@H]1C2=CCOC(=O)C2=CO[C@H]1O[C@@H]1O[C@H](CF)[C@@H](OC(C)=O)[C@H](OC(C)=O)[C@H]1OC(C)=O` yielded an inhibition at 1 µM of 1.1%.
Work on `C=C[C@@H]1C2=CCOC(=O)C2=CO[C@H]1O[C@@H]1O[C@H](COC(=O)c2ccccc2)[C@H](F)[C@H](OC(=O)c2ccccc2)[C@H]1OC(=O)c1ccccc1` yielded an inhibition at 1 µM of 0.1%.
For `C=C[C@@H]1C2=CCOC(=O)C2=CO[C@H]1O[C@@H]1O[C@H](CO)[C@@H](S)[C@H](O)[C@H]1O`, the inhibition at 1 µM was 5.6%.
Compound `C=C[C@@H]1C2=CCOC(=O)C2=CO[C@H]1O[C@@H]1O[C@H](CNC(C)=O)[C@@H](OC(C)=O)[C@H](OC(C)=O)[C@H]1OC(C)=O` has an inhibition at 1 µM of 9.1%.
`C=C[C@@H]1C2=CCOC(=O)C2=CO[C@H]1O[C@@H]1O[C@H](CO)[C@@H](O)[C@H](O)[C@H]1O` [GENTIOPICROSIDE] gave an inhibition at 1 µM of 0.6%.
In the case of `C=C[C@@H]1C2=CCOC(=O)C2=CO[C@H]1O[C@@H]1O[C@H](COC(=O)c2ccccc2)[C@@H](O)[C@H](OC(=O)c2ccccc2)[C@H]1OC(=O)c1ccccc1`, the inhibition at 1 µM is reported as 0.7%.
`C=C[C@@H]1C2=CCOC(=O)C2=CO[C@H]1O[C@@H]1O[C@H](CO)[C@@H](F)[C@H](O)[C@H]1O` was tested, and the inhibition at 1 µM was 0.9%.
`C=C[C@@H]1C2=CCOC(=O)C2=CO[C@H]1O[C@@H]1O[C@H](COC(=O)c2ccccc2)[C@@H](N=[N+]=[N-])[C@H](OC(=O)c2ccccc2)[C@H]1OC(=O)c1ccccc1` showed an inhibition at 1 µM of 0.1%.
For `C=C[C@@H]1C2=CCOC(=O)C2=CO[C@H]1O[C@@H]1O[C@H](CF)[C@@H](O)[C@H](O)[C@H]1O`, the inhibition at 1 µM was 0.3%.
`C=C[C@@H]1C2=CCOC(=O)C2=CO[C@H]1O[C@@H]1O[C@H](COC(=O)c2ccccc2)[C@@H](SC(C)=O)[C@H](OC(=O)c2ccccc2)[C@H]1OC(=O)c1ccccc1` showed an inhibition at 1 µM of 0.2%.
`CC1(C)CC[C@]2(C(=O)O)[C@H](O)C[C@]3(C)C(=CC[C@@H]4[C@@]5(C)CC[C@H](O)C(C)(C)[C@@H]5CC[C@]43C)[C@@H]2C1` showed an inhibition at 1 µM of 30.7%.

The compounds below were run on Hepatitis C virus (assay: Antiviral activity against HCV pseudoparticle harboring HCV envelope protein E1 and E2 assessed as inhibition of pseudoparticle entry into human Huh7 cells measured after 3 days by Bright-Glo luciferase reporter gene assay). Conditions: Hepacivirus hominis.
Format: functional
`C=C[C@@H]1C2=CCOC(=O)C2=CO[C@H]1O[C@@H]1O[C@H](CO)[C@@H](F)[C@H](O)[C@H]1O` was tested, and the inhibition was “Dose-dependent effect”.
In the case of `C=C[C@@H]1C2=CCOC(=O)C2=CO[C@H]1O[C@@H]1O[C@H](COC(=O)c2ccccc2)[C@@H](SC(C)=O)[C@H](OC(=O)c2ccccc2)[C@H]1OC(=O)c1ccccc1`, the inhibition is reported as “Dose-dependent effect”.
